ChEMBL document CHEMBL1255300, “Pharmacodynamics of the antibacterial effect and emergence of resistance to tomopenem, formerly RO4908463/CS-023, in an in vitro pharmacokinetic model of Staphylococcus aureus infection” (Antimicrob Agents Chemother, 2008)
≈ marks a conversion by molar mass, not a printed value. Calls of active or inactive are those of the source. No cut-off for these calls is given here.

Key:
[1] = tested on: Staphylococcus aureus; assay: Antibacterial activity against methicillin-resistant Staphylococcus aureus 33820 in in vitro pharmacokinetic model assessed as viable count at 6 times of MIC; type: functional
Outline: (§1)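 Population analysis before drug exposure (time 0). Model samples were plated on nutrient agar without drug and with tomopenem at 2×, 4× and 6× MIC (10% MHB MIC), and growth was recorded as log CFU/ml. Detection limit 2 log10.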

[2] = tested on: Staphylococcus aureus; assay: Antibacterial activity against methicillin-resistant Staphylococcus aureus 33815 infected in in vitro pharmacokinetic model assessed as time required to 99% killing at 1500 mg, iv every 8 hrs using 10^6 CFU/ml inoculum; type: functional
[3] = tested on: Staphylococcus aureus; assay: AUBKC (0 to 24 hrs) in methicillin-resistant Staphylococcus aureus 33820 infected in in vitro pharmacokinetic model at 750 mg, iv every 8 hrs using 10^6 CFU/ml inoculum; type: functional
Outline: (§2)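 Single-compartment dilutional in vitro PK model at 37°C in 10% Mueller-Hinton broth, stirred, flow 132 ml/h. […] Inoculum 10^6 CFU/ml added 45 min before dosing, or 10^8 CFU/ml run overnight. Viable counts with β-lactamase neutralisation. AUBKC by log-linear trapezoidal rule, at least triplicate.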

[4] = tested on: Staphylococcus aureus; assay: Antibacterial activity against methicillin-resistant Staphylococcus aureus 33815 infected in in vitro pharmacokinetic model assessed as time required to 99.9% killing at 750 mg, iv every 8 hrs using 10^6 CFU/ml inoculum; type: functional
[5] = tested on: Staphylococcus aureus; assay: Antibacterial activity against methicillin-sensitive Staphylococcus aureus 5956 infected in in vitro pharmacokinetic model assessed as time required to 99% killing at 1500 mg, iv every 8 hrs using 10^6 CFU/ml inoculum; type: functional
[6] = tested on: Staphylococcus aureus; assay: Antibacterial activity against methicillin-resistant Staphylococcus aureus 33815 infected in in vitro pharmacokinetic model assessed as reduction in viable count at 1500 mg, iv every 8 hrs measured after 12 hrs using 10^6 CFU/ml inoculum; type: functional
Outline: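 Log change in viable count from time zero to 12 h, β-lactamase-neutralised spiral plating, detection limit 10^2 CFU/ml, at least triplicate.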

[7] = tested on: Staphylococcus aureus; assay: AUBKC (0 to 48 hrs) in methicillin-resistant Staphylococcus aureus 33815 infected in in vitro pharmacokinetic model at 1500 mg, iv every 8 hrs using 10^8 CFU/ml inoculum; type: functional; outline: as §2
[8] = tested on: Staphylococcus aureus; assay: Antibacterial activity against methicillin-resistant Staphylococcus aureus 33820 in in vitro pharmacokinetic model assessed as viable count at 4 times of MIC; type: functional; outline: as §1
[9] = tested on: Staphylococcus aureus; assay: Antibacterial activity against methicillin-resistant Staphylococcus aureus 33827 assessed as viable count at 4 times of MIC after 24 hrs using 10^6 CFU/ml inoculum; type: functional, organism-based
[10] = tested on: Staphylococcus aureus; assay: Antibacterial activity against methicillin-resistant Staphylococcus aureus 33829 by broth dilution method; type: functional
Outline: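 MIC by CLSI broth dilution, or by broth dilution in 10% Mueller-Hinton broth at nondoubling dilutions.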

[11] = tested on: Staphylococcus aureus; assay: T>MIC for 1-log drop in count in methicillin-resistant Staphylococcus aureus 33922 in in vitro pharmacokinetic model after 24 hrs using 10^8 CFU/ml inoculum; type: functional
[12] = tested on: Staphylococcus aureus; assay: T>MIC in methicillin-sensitive Staphylococcus aureus 5956 infected in vitro pharmacokinetic model at 750 mg, iv every 8 hrs; type: functional
[13] = tested on: Staphylococcus aureus; assay: T>MIC for 1-log drop in count in methicillin-resistant Staphylococcus aureus 33829 in in vitro pharmacokinetic model after 24 hrs using 10^6 CFU/ml inoculum; type: functional
[14] = tested on: Staphylococcus aureus; assay: Antibacterial activity against methicillin-resistant Staphylococcus aureus 33922 in in vitro pharmacokinetic model assessed as viable count at 2 times of MIC; type: functional
[15] = tested on: Staphylococcus aureus; assay: T>MIC for 2-log drop in count in methicillin-resistant Staphylococcus aureus 33827 in in vitro pharmacokinetic model after 24 hrs using 10^6 CFU/ml inoculum; type: functional
[16] = tested on: Staphylococcus aureus; assay: AUBKC (0 to 48 hrs) in methicillin-resistant Staphylococcus aureus 33815 infected in in vitro pharmacokinetic model at 1500 mg, iv every 8 hrs using 10^6 CFU/ml inoculum; type: functional; outline: as §2
[17] = tested on: Staphylococcus aureus; assay: T>MIC for 1-log drop in count in methicillin-resistant Staphylococcus aureus 33815 in in vitro pharmacokinetic model after 24 hrs using 10^6 CFU/ml inoculum; type: functional
[18] = tested on: Staphylococcus aureus; assay: AUBKC (0 to 48 hrs) in methicillin-resistant Staphylococcus aureus 33922 infected in in vitro pharmacokinetic model at 750 mg, iv every 8 hrs using 10^6 CFU/ml inoculum; type: functional; outline: as §2
[19] = tested on: Staphylococcus aureus; assay: Antibacterial activity against methicillin-resistant Staphylococcus aureus 33827 infected in in vitro pharmacokinetic model assessed as time required to 99.9% killing at 750 mg, iv every 8 hrs using 10^6 CFU/ml inoculum; type: functional
Outline: (§3)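 Single-compartment dilutional in vitro PK model, 10% Mueller-Hinton broth, 37°C, stirred, dilution 132 ml/h. […] Inoculum 10^6 CFU/ml (added 45 min pre-dose) or 10^8 CFU/ml (run overnight). Viable counts by spiral plating, beta-lactamase neutralization, detection limit 10^2 CFU/ml. At least triplicate.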

[20] = tested on: Staphylococcus aureus; assay: Antibacterial activity against methicillin-resistant Staphylococcus aureus 33827 infected in in vitro pharmacokinetic model assessed as time required to 99.9% killing at 1500 mg, iv every 8 hrs using 10^8 CFU/ml inoculum; type: functional; outline: as §3
[21] = tested on: Staphylococcus aureus; assay: Antibacterial activity against methicillin-resistant Staphylococcus aureus 33827 infected in in vitro pharmacokinetic model assessed as reduction in viable count at 1500 mg, iv every 8 hrs measured after 24 hrs using 10^6 CFU/ml inoculum; type: functional; outline: as §3
[22] = tested on: Staphylococcus aureus; assay: Antibacterial activity against methicillin-resistant Staphylococcus aureus 33827 infected in in vitro pharmacokinetic model assessed as reduction in viable count at 1500 mg, iv every 8 hrs measured after 12 hrs using 10^8 CFU/ml inoculum; type: functional; outline: as §3
[23] = tested on: Staphylococcus aureus; assay: Antibacterial activity against methicillin-resistant Staphylococcus aureus 33921 infected in in vitro pharmacokinetic model assessed as reduction in viable count at 1500 mg, iv every 8 hrs measured after 48 hrs using 10^6 CFU/ml inoculum; type: functional; outline: as §3
[24] = tested on: Staphylococcus aureus; assay: Antibacterial activity against methicillin-resistant Staphylococcus aureus 33921 infected in in vitro pharmacokinetic model assessed as reduction in viable count at 750 mg, iv every 8 hrs measured after 48 hrs using 10^6 CFU/ml inoculum; type: functional
[25] = tested on: Staphylococcus aureus; assay: Antibacterial activity against methicillin-resistant Staphylococcus aureus 33827 infected in in vitro pharmacokinetic model assessed as time required to 99.9% killing at 750 mg, iv every 8 hrs using 10^8 CFU/ml inoculum; type: functional; outline: as §3
[26] = tested on: Staphylococcus aureus; assay: Antibacterial activity against methicillin-resistant Staphylococcus aureus 33922 by broth dilution method; type: functional
[27] = tested on: Staphylococcus aureus; assay: Antibacterial activity against methicillin-resistant Staphylococcus aureus 33829 infected in in vitro pharmacokinetic model assessed as reduction in viable count at 1500 mg, iv every 8 hrs measured after 48 hrs using 10^6 CFU/ml inoculum; type: functional; outline: as §3
[28] = tested on: Staphylococcus aureus; assay: Antibacterial activity against methicillin-resistant Staphylococcus aureus 33827 infected in in vitro pharmacokinetic model assessed as reduction in viable count at 1500 mg, iv every 8 hrs measured after 48 hrs using 10^8 CFU/ml inoculum; type: functional; outline: as §3

## C[C@@H](O)[C@H]1C(=O)N2C(C(=O)O)=C(S[C@H]3C[C@@H](C(=O)N4CC[C@H](NC(=O)CNC(=N)N)C4)N(C)C3)[C@H](C)[C@H]12 [TOMOPENEM]
[1]
  log10CFU/ml: <2
[2]
  Time: 3 h
[3]
  AUBC: 28.6 log10CFU/ml.hr
[4]
  Time: 12 h
[5]
  Time: 5 h
[6]
  log10CFU/ml: 4.2
[7]
  AUBC: 152.6 log10CFU/ml.hr
[8]
  log10CFU/ml: <2
[9]
  Activity: inactive
[10]
  MIC: 2 µg/mL (≈ 3.72 µM)
[11]
  fT>MIC: 2%
[12]
  fT>MIC: 100%
[13]
  fT>MIC: 16.8%
[14]
  log10CFU/ml: 8.3
[15]
  fT>MIC: 31.2%
[16]
  AUBC: 12.5 log10CFU/ml.hr
[17]
  fT>MIC: 8.6%
[18]
  AUBC: 27.7 log10CFU/ml.hr
[19]
  Time: 7 h
[20]
  Time: 12 h
[21]
  log10CFU/ml: 4
[22]
  log10CFU/ml: 3.4
[23]
  log10CFU/ml: 3.7
[24]
  log10CFU/ml: 3.8
[25]
  Time: 12 h
[26]
  MIC: 0.5 µg/mL (≈ 0.93 µM)
[27]
  log10CFU/ml: 3.8
[28]
  log10CFU/ml: 5.9
